Assays:
Human glioma T98G cells [1] = test: Time-dependent cellular uptake; format: cell-based; conditions: 10 μM, over 24 h
How it was run: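 T98G glioma cells (EMEM, 10% FBS) seeded 10 000/well, grown 36 h, then exposed to 10 μM test compound for 0, 1, 2, 4, 8, 24 h. After PBS wash, cells lysed in 0.25% Triton X-100/PBS; porphyrin fluorescence read at 415/650 nm. Cell number by CyQuant; uptake expressed as nM compound per cell.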

[2] = In vitro BBB model permeability; format: in vitro ADME, human
How it was run: (§1)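 hCMEC/D3 brain endothelial cells grown 48 h on 0.4 μm PET transwell inserts in EBM-2 with 5% FBS, hydrocortisone, ascorbic acid, lipid concentrate, HEPES, bFGF. Test compound or lucifer yellow reference (1 mg/mL in HBSS, pH 6.7–7.8) added apically; basolateral HBSS. 37 °C, 5% CO2; lower chamber sampled at 0, 30, 60 min (five replicates). Fluorescence 415/650 nm (LY 420/540); P by clearance principle.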

hCMEC/D3 cells = test: In vitro BBB model permeability; format: in vitro ADME, human; conditions: hCMEC/D3 monolayer, 1 mg/mL in HBSS, up to 60 min
How it was run: as §1

Human glioma T98G cells [3] = test: Dark cytotoxicity; format: cell-based; conditions: read-out: dark toxicity IC50, CellTiter Blue assay, concentrations up to 400 μM, overnight

Compound | time-dependent uptake (in words) (Human glioma T98G cells [1]) | Papp A→B [2] | Permeability coefficient P × 10^–6 (hCMEC/D3 cells) | IC50 (Human glioma T98G cells [3])
N=C(N)NCCC[C@@H](NC(=O)[C@H](Cc1ccc(O)cc1)NC(=O)CCOCCOCCOCCNc1c(F)c(F)c(-c2c3nc(c(-c4c(F)c(F)c(SCC56BBBBC(BBB5)BBB6)c(F)c4F)c4ccc([nH]4)c(-c4c(F)c(F)c(SCC56BBBBC(BBB5)BBB6)c(F)c4F)c4nc(c(-c5c(F)c(F)c(SCC67BBBBC(BBB6)BBB7)c(F)c5F)c5ccc2[nH]5)C=C4)C=C3)c(F)c1F)C(=O)N[C@@H](Cc1ccccc1)C(=O)NCCC(N)=O [Compound 8] | had the least | 1.71 ± 0.06 ×10⁻⁶ cm/s |  | 
lucifer yellow [LY, reference compound] |  |  | 21.7 ± 0.30 × 10^–6 cm/s | 
5,10,15,20-Tetra(p-carboranylmethylthiotetrafluorophenyl)porphyrin [Compound 1] | accumulated the fastest |  | 1.36 ± 0.04 × 10^–6 cm/s | > 400 µM

From article PMC4136688 (Journal of Medicinal Chemistry, 2014)
